Assay outcomes (PubChem BioAssay)
SENP8 block-1 = SENP8 (human) protease inhibition | Q96LD8 | recombinant SENP8, Nedd8 substrate fluorescence | inhibition, % at 20 µM | hit rate 0.64% among 360,000 | AID 602440; in the data active = inhibition mostly above about 40%, no sharp cut-off; inactive = mostly below about 27%
SENP8 block-2 = blocks the human protease SENP8; purified SENP8, Z-RLRGG-aminoluciferin cleavage, luminescence; inhibition, % at 10 µM; hit rate 1.2% among 330,000; AID 2540; in the data active = inhibition above about 50%
Platelet DG rel = platelet dense granule release activity; human platelet-rich plasma, SFLLRN dense granule ATP release, luminescence; inhibition, %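 (compounds screened at 7.5 µM in platelet-rich plasma)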; hit rate 0.22% among 300,000; AID 1663;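 active = mean replicate score, as percent of positive control, at or above 50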
SENP6 block = blocks the human protease SENP6; Q9GZR1; Recombinant SENP6 catalytic domain, aminoluciferin luminescence; inhibition, % at 10 µM; hit rate 1.8% among 330,000; AID 2599;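 active = inhibition above about 50% at the single tested dose, limit read from the data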
SENP7 inh = SENP7 protease inhibition; Q9BQF6; recombinant SENP7, Z-RLRGG-aminoluciferin luminescence, 40 min; inhibition, % at 5 µM; hit rate 1.5% among 330,000;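 active = inhibition above about 50% at the single test dose, limit read from the data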
Target sequence (Q9BQF6 706-1050 limits assumed): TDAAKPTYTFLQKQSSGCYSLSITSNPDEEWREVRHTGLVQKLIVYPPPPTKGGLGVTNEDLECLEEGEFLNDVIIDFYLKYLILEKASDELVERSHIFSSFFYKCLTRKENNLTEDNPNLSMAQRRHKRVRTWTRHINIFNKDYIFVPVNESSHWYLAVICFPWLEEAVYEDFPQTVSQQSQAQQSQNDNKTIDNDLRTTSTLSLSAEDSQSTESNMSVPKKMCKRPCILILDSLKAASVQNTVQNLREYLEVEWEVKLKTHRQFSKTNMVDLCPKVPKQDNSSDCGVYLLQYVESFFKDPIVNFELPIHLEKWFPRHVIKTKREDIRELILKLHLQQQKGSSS
SENP1 inh = SENP1 (human) catalytic domain inhibition. Q9P0U3. recombinant SENP1 catalytic domain, CyPet-SUMO1-YPet FRET cleavage. inhibition, % at 10 µM. hit rate 0.21% among 360,000;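 active = inhibition at least 30% at 10 µM, raw YFP signal under a set limit, fluorescence ratio 0.5 to 1.5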
Target sequence (Q9P0U3 419-644 limits assumed): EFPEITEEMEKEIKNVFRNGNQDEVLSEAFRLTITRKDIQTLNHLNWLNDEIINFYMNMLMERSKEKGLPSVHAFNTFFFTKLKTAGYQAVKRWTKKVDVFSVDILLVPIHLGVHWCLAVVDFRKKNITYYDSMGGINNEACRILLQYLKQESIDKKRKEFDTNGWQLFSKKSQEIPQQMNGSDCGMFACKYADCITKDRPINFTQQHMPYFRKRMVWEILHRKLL
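Material – human SENP1 catalytic domain · Input – SENP1 enzyme, 20 pM final · Compound dosing – single concentration of 10 µM compound, 0.5% DMSO final · Timing – enzyme reaction for 50 min at room temperature, dark · Measured by – FRET fluorescence in CFP and YFP emission channels · Control set – no-enzyme wells low, DMSO-plus-enzyme wells high control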
SENP8 inh conf = confirmation of human SENP8 protease inhibitors; shares compounds with SENP8 block-1; purified SENP8, Nedd8-AMC/pro-Nedd8 cleavage fluorescence, 30 min; inhibition, % at 25 µM; hit rate 15% among 1,400; AID 624319; in the data active = inhibition mostly above about 39%, no sharp cut-off; inactive = mostly below about 34%
Each line names hits and unclear results; the compound was inactive in the other large screens (follow-up assays come after a bar, where shown). Rows were chosen to be rich in hits. Some 2.6% of all compounds tested hit in one or more screens of this group.

COC(=O)c1cccc(NC(=O)c2ccc3c(c2)C(=O)N(CC2CCCO2)C3=O)c1 (stereo not given)	none
COc1ccccc1NC(=O)COc1ccc(/C=N/NS(=O)(=O)c2ccc(C)cc2)cc1	SENP8 block-1 47 | SENP8 inh conf inactive
COc1cc(NC(=O)c2ccc([N+](=O)[O-])o2)ccc1NC(=O)c1ccco1	SENP8 block-1 43.6 | SENP8 inh conf inactive
N#CC(C(=O)c1ccccc1)=C1SCCS1	SENP8 block-1 42 | SENP8 inh conf inactive
O=C(COC(=O)c1ccc2c(c1)OCO2)NCc1ccc2c(c1)OCO2	none
CC1=NN(c2ccccc2C)C(=O)C1	SENP8 block-1 51 (no result: SENP8 block-2, Platelet DG rel, SENP6 block, SENP7 inh) | SENP8 inh conf inactive
O=C(/C=C/c1ccc(Cl)cc1)N1CCN(c2ccc(Cl)cc2[N+](=O)[O-])CC1	SENP8 block-1 43 | SENP8 inh conf inactive
Cc1c(Cl)c(C(=O)NNC(=S)NCc2ccco2)nn1C	SENP8 block-1 40 | SENP8 inh conf inactive
O=C1NC[C@@H](CCCCN2CCN(CCc3ccccc3)C(=O)C2=O)N(CCc2ccc(O)cc2)C1=O	none (no result: SENP8 block-2, Platelet DG rel, SENP6 block, SENP7 inh)
O=C(Nc1cccc(C(F)(F)F)c1)c1cc[n+]([O-])cc1	none
COc1ccccc1/C=C/CN1CCC(n2nccc2NC(=O)CCc2ccccc2)CC1	none
C=CC[C@@]12C=C(OC)C(=O)C(OC)=C1O[C@H](c1ccc3c(c1)OCO3)[C@H]2C	none
O=C(CNC1CCN(Cc2ccccc2)CC1)Nc1ccc(S(=O)(=O)N2CCCCC2)cc1	SENP8 block-1 43 | SENP8 inh conf inactive
CCCN(CCC)CCCNc1ccc(C(=O)Nc2cccc(OC)c2)cc1[N+](=O)[O-]	SENP8 block-1 35.3 | SENP8 inh conf inactive
CC1=NN(c2ccccc2)C(=O)C1N=Nc1ccc(C)cc1 (stereo not given)	none (no result: SENP8 block-1, SENP1 inh)
Cn1c(/C(C#N)=C/c2ccncc2)nc2ccccc21	none
O=[N+]([O-])c1ccc(CNc2ccc(Cl)cc2)s1	SENP8 block-1 42 | SENP8 inh conf inactive
CCOC(=O)C1=C(COC(=O)c2sccc2C)NC(=O)NC1C (stereo not given)	none (no result: Platelet DG rel)
COc1cccc(N2C(=O)C(CC(=O)Nc3ccc(F)cc3)N(C3CCCCC3)C2=O)c1 (stereo not given)	SENP8 block-1 46 | SENP8 inh conf inactive
CCOC(=O)C(/C=C(\C#N)C(=O)OCC)=C(/N)N1CCN(c2ccc(Cl)cc2)CC1	SENP8 block-1 46 | SENP8 inh conf inactive
CC(C)N1C(=O)CCC1C(=O)N1CCCc2ccccc21 (stereo not given)	SENP8 block-1 41 | SENP8 inh conf 67
CC(C)=CCC/C(C)=C/COc1c2occc2cc2ccc(=O)oc12	SENP8 block-1 57.4 (no result: Platelet DG rel) | SENP8 inh conf inactive
O=[N+]([O-])c1ccccc1C=NNc1ccccc1	none (no result: SENP8 block-2, Platelet DG rel, SENP6 block, SENP7 inh)
CCOC(=O)N1CCC(NC(=O)c2oc3c(C)c(C)ccc3c2C)CC1	none
COc1cc2c3nc4n(c(=O)c3n(CC(=O)N3CCCC3)c2cc1OC)CCS4	none (no result: SENP8 block-2, Platelet DG rel, SENP6 block, SENP7 inh)
CCN(CC)c1ccc(NC2CC(=O)N(CCc3ccc(OC)cc3)C2=O)cc1 (stereo not given)	SENP8 block-1 74 | SENP8 inh conf inactive
O=C(/C=C/c1ccc2c(c1)OCO2)c1ccc(O)cc1O	SENP8 block-1 40 (no result: SENP8 block-2, Platelet DG rel, SENP6 block, SENP7 inh) | SENP8 inh conf inactive
CC(=O)Nc1ccc(NC(=O)COC(=O)c2ccc([N+](=O)[O-])o2)cc1	SENP8 block-1 34 (no result: Platelet DG rel) | SENP8 inh conf 85
OCCN1CCN(C(=S)c2ccc(Cl)c(Cl)c2)CC1	SENP8 block-1 42 | SENP8 inh conf 34
O=[N+]([O-])c1cc(C(F)(F)F)cc([N+](=O)[O-])c1N1CCN(S(=O)(=O)c2ccccc2)CC1	SENP8 block-1 40 | SENP8 inh conf inactive
CSc1nnc(C)c(/C=C/NOCc2ccc(Cl)cc2)n1	SENP8 block-1 44 | SENP8 inh conf inactive
C[C@H](CCC(=O)O)[C@H]1CC[C@H]2[C@@H]3CC[C@@H]4C[C@H](O)CC[C@]4(C)[C@H]3CC[C@]12C	SENP8 block-1 64 (no result: Platelet DG rel) | SENP8 inh conf inactive
Cc1ccc(S(=O)(=O)N2CCN(C(=O)CN3CCc4ccccc4C3)CC2)cc1	none
O=[N+]([O-])c1ccc(NN=C2CC3CCC2C3)c([N+](=O)[O-])c1 (stereo not given)	SENP8 block-1 40.6 (no result: SENP8 block-2, Platelet DG rel, SENP6 block, SENP7 inh) | SENP8 inh conf inactive
CC(=O)c1cc2c(cc1NC(=O)CSc1nnc(C3CC3)n1C)OCO2	none (no result: SENP8 block-2, Platelet DG rel, SENP6 block, SENP7 inh)
COC(=O)CN1C(=O)S/C(=C/c2ccc(N3CCCCC3)o2)C1=O	SENP8 block-1 41.9 | SENP8 inh conf inactive
N/C(=N\OC(=O)c1ccncc1)c1cccc([N+](=O)[O-])c1	none
CC(=O)c1cccc(Nc2ccc(Br)cc2)c1	none (no result: SENP8 block-2, Platelet DG rel, SENP6 block, SENP7 inh)
CCCCCCC(NC(=O)Cc1ccc2ccccc2c1)C(=O)O (stereo not given)	none (no result: SENP8 block-2, Platelet DG rel, SENP6 block)
O=C(NCc1ccco1)c1nc2ccccc2s1	none
O=C(N/N=C/c1ccc([N+](=O)[O-])o1)c1ccncc1	SENP8 block-1 54 | SENP8 inh conf inactive
CNc1nc(Oc2ccc(=O)n(C)n2)nc(N2CCOCC2)n1	SENP8 block-1 43.9 | SENP8 inh conf inactive
COc1ccc2[nH]c3c(NCCN4CCCCC4)ncnc3c2c1	none
CC1=CC(=C(C#N)c2nc3ccccc3s2)C=C(C)N1Cc1ccco1	SENP8 block-1 59 | SENP8 inh conf inactive
CC(=O)Nc1ccc(C(=O)OCC(=O)NCc2ccc(Cl)cc2)cc1	none (no result: SENP8 block-1, SENP1 inh)
Cc1c(Cl)cccc1NC(=O)CSC(C)c1nc2ccccc2c(=O)[nH]1 (stereo not given)	SENP8 block-1 27 | SENP8 inh conf inactive
COc1ccc2c(Cl)c(C(=O)NCCCn3ccnc3)sc2c1	none
CC(=O)c1nccs1	none (no result: Platelet DG rel)
Cc1ccnc(Nc2nc(-c3ccc(Cl)cc3)cs2)c1	none
CCCC(=O)Nc1cc(OC)c(NC(=S)Nc2ccc(CC)cc2)cc1OC	none (no result: SENP8 block-2, Platelet DG rel, SENP6 block, SENP7 inh)
O=C(N/N=C/c1ccccn1)c1cccc(S(=O)(=O)N2CCCC2)c1	SENP8 block-1 45.2 | SENP8 inh conf inactive
COc1cc(O)c2c(=O)cc(-c3ccccc3)oc2c1	SENP8 block-1 53 | SENP8 inh conf inactive
O=c1[nH]nc(-c2ccc(F)cc2)cc1-c1ccccc1	none (no result: SENP8 block-2, SENP6 block, SENP7 inh)
Cc1ccc(S(=O)(=O)NC(=O)NC(=O)N(C)S(=O)(=O)c2ccc(C)cc2)cc1	none
c1ccc2[nH]c3cc4ncnc4cc3nc2c1	SENP8 block-1 48 | SENP8 inh conf 60
COC(=O)CCCC1=CC2=C(c3ccccc3)C(=O)C(C)(OC(=O)C3CCCC3)C(=O)C2=CN1C1CCCCC1 (stereo not given)	SENP8 block-1 44 | SENP8 inh conf 49
CCOc1ccc(NC(=O)CN(C)C(=O)C2CC(=O)N(Cc3ccco3)C2)cc1OCC (stereo not given)	none (no result: Platelet DG rel)
CC(=O)NN1C(=O)c2ccc3c4c(ccc(c24)C1=O)C(=O)N(NC(C)=O)C3=O	SENP8 block-1 35 | SENP8 inh conf 54
COc1ccc(OC)c(S(=O)(=O)N(C)CC(=O)N2CCc3ccccc3C2)c1	SENP8 block-1 58 | SENP8 inh conf 71
